EphB4 ephrin blk = EphB4-ephrin-B2 interaction antagonists, primary screen, biochemical, TNYL-RAW peptide probe, fluorescence polarization; EphB4 LBD / TNYL-RAW-Alexa532 peptide; 0.15% of 97,000 active; inhibition, % at 7 µM; Ephrin type-B receptor 4 (Homo sapiens), P54760;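 active means inhibition above the screen-wide mean inhibition plus 3 SD, cut at about 15% in these data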;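 further: 0% = DMSO wells and 100% = excess unlabeled TNYL-RAW peptide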
Cav3 T inh = Cav3.2 calcium influx blockers – cell-based, Fluo-4 calcium fluorescence, FDSS, MLSMR library, primary screen; Cav3.2-expressing cells; stronger effect = lower value; Voltage-dependent T-type calcium channel subunit alpha-1H (Homo sapiens), O95180; 4% of 100,000 active; B-score at 10 µM;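 active means single-dose well whose peak fluorescence ratio is a statistical outlier from its plate by either plate-standardised score or position-corrected B-score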
hDAT+cocaine = changed hDAT dopamine uptake under cocaine IC80, either direction, primary screen, cocaine antagonist project, cell-based, LLC-PK1 hDAT, [14C]-dopamine uptake, MLSMR | Sodium-dependent dopamine transporter (Homo sapiens), Q01959 | LLC-PK1 hDAT cells, [14C]-dopamine uptake with cocaine IC80; actives deviate in either direction | B-score at 10 µM | 1.3% of 110,000 active | AID 449768, 2010;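 active means Z score or B-score, a plate-position-corrected score, falls beyond the plate's 99.7% confidence bounds, in either direction; inactive means both scores lie inside the 99.7% bounds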;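 further: scored against the spread of the other compound wells on the same plate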
Rev-RRE block = HIV-1 Rev-RRE binding inhibitors, primary screen, biochemical, FRET, protein-RNA interaction; P05866; Rev peptide-RRE RNA binding; inhibition, % at 8 µM; 0.79% of 97,000 active; AID 704, 2007;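 active means inhibition above the screen-wide mean plus 3 SD, cut at about 35% in these data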;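 further: 0% = median DMSO wells and 100% = median Neomycin B control wells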
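Test system: Cy5-tagged RRE RNA duplex with fluorescein-tagged Rev peptide; Probe or stimulus: labelled Rev peptide; Schedule: 5 min preincubation and 15 min binding, 25 °C; Signal: FRET fluorescence readout; Evaluation: % inhibition from 671/540 nm acceptor-to-donor ratio, scaled between controls; Control set: DMSO and neomycin B.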
Numbers without * were called inactive; / = no result given; [ ] = dose if it differs, or a comment. This is a sample that favours compounds with a hit; in the whole collection about 5.4% have one here.

SMILES	EphB4 ephrin blk	Cav3 T inh	hDAT+cocaine	Rev-RRE block
COc1ccc(C)cc1NC(=O)C(C)N(c1ccc(C)cc1)S(C)(=O)=O (stereo unspecified)	6	-0.23	2.7*	7
CCCOc1ccc(N2C(=O)CC(N3CCC(c4nncn4CC)CC3)C2=O)cc1 (stereo unspecified)	4	/	-0.8	-3
Cc1cccc(CN2C(=O)N/C(=C/c3cc(C)n(-c4cc(C)ccn4)c3C)C2=O)c1	3	-0.08	1.8	9
COc1ccc(C2Oc3ccccc3C3=C2C(c2cccs2)n2ncnc2N3)cc1 (stereo unspecified)	-10	-7.1*	1.2	13
CC(C(=O)N/N=C/c1ccc(N(C)C)c(Br)c1)N(c1ccccc1)S(C)(=O)=O (stereo unspecified)	11	-6*	0.26	2
O=C(c1ccc(Cl)c(S(=O)(=O)N2CCCCCC2)c1)N1CCN(c2ccccn2)CC1	5	-2.1	2.7*	0
C#C[C@]1(O)CC[C@H]2[C@@H]3[C@H](C)CC4=C(CCC(=O)C4)[C@H]3CC[C@@]21C	/	/	-0.13	/
COc1ccc2c(c1)CC/C(=C\C=C\c1ccccc1OC)C2=O	-2	-0.077	2.4	11
O=C(CSc1nc(O)c(C2CCCCC2)c(=O)[nH]1)Nc1ccc(Cl)cc1	/	-7.8*	0.38	/
CCOc1ccc(C2=NNC(c3cccs3)=Nc3ccc(OC)cc32)cc1OCC	-2	-8.1*	0.17	5
O=C(Nc1nc(-c2ccccc2)cs1)C1CCCN(S(=O)(=O)c2ccccc2)C1 (stereo unspecified)	2	-3.4	1.7	9
O=S(=O)(NCc1cc(-c2ccccc2)no1)c1ccc(Cl)cc1	-4	-1.2	-0.75	1
CC(C)CCNc1nnnc2c1sc1nc(N3CCOCC3)c3c(c12)CC(C)(C)SC3	-2	-4.8*	0.015	11
Cc1ccc(OCc2nnc(SCC(=O)c3ccccc3)n2Cc2ccco2)cc1	0	-4.5*	0.21	6
O=C(ONc1ccc(N=NC(=O)c2ccccc2O)cc1)c1ccccc1	4	-4.5*	0.01	-3
CCCCSc1ccc2nc(-c3ccc(C#N)cc3)cn2c1	0	-1.5	2.4*	10
Clc1ccc(CSc2nnc(Cn3cnc4ccccc43)o2)cc1	0	-4.7*	-0.019	7
CCOc1cccc(C(=O)NC(=S)Nc2ccc(N3CCCC3)cc2)c1	1	0.41	0.76*	0
COc1ccccc1NC(=O)N1CCN(c2ccc(F)cc2)CC1	4	1.3	-0.049	1
CSc1cccc(NC(=O)CN(c2ccc(C)cc2C)S(C)(=O)=O)c1	8	-7.9*	0.31	12
O=C(CSC1=NCCS1)Nc1ccc(S(=O)(=O)NC2CCCCC2)cc1	-6	-2.1	0.063	13
O=c1[nH]ncc(N/N=C/c2ccccc2)c1Cl	6	0.71	-0.84	4
CCOC(=O)C1Cn2c(nc3c(c2=O)C(C)(C)Cc2ccccc2-3)S1 (stereo unspecified)	-5	-6.4*	0.74	5
Cc1ccc(C)n1-n1c(C)nc2scc(-c3ccccc3)c2c1=O	3	-6.9*	-0.08	4
Cn1ccnc1SCc1cn2cc(Br)ccc2n1	0	0.32	-8.7*	9
SMILES	EphB4 ephrin blk	Cav3 T inh	hDAT+cocaine	Rev-RRE block
Cc1cc2cc(CN(C(=O)C3CC3)C3CCCC3)c3nnnn3c2cc1C	/	-4.9*	2.9*	/
CS(=O)(=O)N(CC(=O)N1CCN(c2cccc(Cl)c2)CC1)c1cccc(F)c1	-8	-6.3*	0.31	10
CCOC(=O)C1=C(c2ccccc2)N2CCS(=O)(=O)N=C2S1	16*	0.012	-0.65	9
COCCN1CCN(C(=O)c2ccc3c(c2)S(=O)(=O)c2ccccc2C3=O)CC1	/	0.93	-0.16	/
Cc1nn(Cc2cccc(F)c2)c(C)c1NC(=O)c1c([N+](=O)[O-])c(C)nn1C	-4	0.098	0.93	2
CCOC(=O)c1sc(N2C(=O)C(O)=C(C(=O)c3ccco3)C2c2ccccc2)nc1C (stereo unspecified)	-3	/	/	13
COc1ccc(N2CCN(C(=O)CN(Cc3ccc(Cl)cc3)S(C)(=O)=O)CC2)cc1	-1	-4.6*	-0.0072	-4
Cc1cc(-c2ccco2)n2c(nc3ccccc32)c1C#N	9	/	/	47*
C=CCc1c(C)nc(C)nc1N/N=C/c1ccccc1O	-11	-0.73	-0.32	41*
CC(C)(C)c1nc(SCC(=O)Nc2nc3c(s2)CCCC3)c2ccccc2n1	0	-2.8	0.089	13
COc1cc(OC)c2ccc(=O)oc2c1C(CCN1CCCC1)c1ccc2c(c1)OCO2 (stereo unspecified)	/	0.98	1.1*	/
CCC(c1nnnn1C1CCCC1)N(Cc1cccs1)Cc1cc2cc(C)ccc2[nH]c1=O (stereo unspecified)	8	-1.1	0.53	3
CCCCCN(CCCCC)C(=O)C(CCC(=O)O)NC(=O)c1ccc(Cl)c(Cl)c1 (stereo unspecified)	/	-8.5*	1.9	/
Cc1cccc2cc(CN(Cc3ccc(F)cc3)C(=O)C(F)(F)F)c3nnnn3c12	6	0.42	-0.85	10
O=C(Nc1ccc(F)cc1F)c1cc2ncc(Br)cn2n1	-3	0.53	-0.85	6
Cc1ccc(C(=O)Nc2ccc(S(=O)(=O)N3CCN(C)CC3)cc2)cc1	7	-2.6	-0.25	2
COc1ccc(OCC(=O)N2CCN(c3cccc(C(F)(F)F)c3)CC2)cc1	12	-6.9*	0.43	11
Cc1nc2c3ccccc3[nH]c(=O)n2n1	2	0.53	-0.52	6
O=C(c1cccc(F)c1)N1CCN(c2cccc(Cl)c2)CC1	1	-2.2	0.72	141*[fluorescence artefact?]
COC1(OC)C=CC(=O)C=C1NC(=O)c1ccccc1OC(C)=O	/	0.74	-0.35	/
Cc1cccc(Oc2nc(-c3ccccc3)cc(C)c2S(C)(=O)=O)c1C	-2	-3.9*	-0.43	5
Cc1cccc(CN(CC(=O)N/N=C/c2cccs2)S(=O)(=O)c2ccc(Cl)cc2)c1	-1	-2.6	0.36	6
NC(=O)CSc1nnc(C2CC2)n1-c1ccccc1	-6	-0.16	-9.3*	9
CCOC(=O)C1=C(CN2c3ccccc3CC2C)NC(=O)NC1c1ccccc1 (stereo unspecified)	-2	-7.8*	-0.35	-5
O=C(CSc1nc(C2CC2)nc2ccccc12)N1c2ccccc2Sc2ccccc21	1	/	/	2
Cc1nc2cccc(C)n2c(=O)c1Cl	1	1.1	-0.78	3
